According to PMC3996760 (Brain research, 2014):
“Also recorded” adds a separate entry of the source. Read-outs that look alike come from different tables or passages of the source.

Columns and labels:
male Wistar rats [1] = assay: Open field test; type: in vivo; settings: for OF total distance: 15 min; for OF total distance / OF % time in central zone: mean ± SEM; for OF % time in central zone: first 5 min
[2] = ref Munro et al., 2008, cited from earlier work
male Wistar rats [3] = assay: Morris water maze test; type: in vivo; settings: acquisition, mean ± SEM
Summary of the method: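 Pool 200 cm diameter, 23 °C water, platform submerged 2 cm. Four trials per block, max 120 s each, 60 s intertrial interval, pseudorandom starts. Escape latency video-tracked and averaged per rat per day; n=7.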

male Wistar rats [4] = assay: Spontaneous locomotor activity test; type: in vivo; settings: for SLA total distance: 30 min recording, mean ± SEM
male Wistar rats [5] = assay: Rotarod test; type: in vivo; settings: for RR time on rotarod: max 120 s, mean ± SEM
male Wistar rats [6] = assay: Grip strength test; type: in vivo; settings: for GS grip strength: mean ± SEM
Summary of the method: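 At 20 min post-dose, rats gripped a trapezoid wire grid on a grip-strength meter with their front paws and were lifted by the tail with increasing firmness until release. n=8 per group; one-way ANOVA.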

male Wistar rats [7] = assay: Elevated plus maze test; type: in vivo; settings: for EPM % time on open arms / EPM number of closed arm entries: mean ± SEM
Summary of the method: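 Maze 50 cm high, closed arms lit at 10 lux red. Rat placed centrally facing an enclosed arm and video-tracked for 5 min. Arm entry scored at 80% body crossing. One-way ANOVA; ANCOVA for % open-arm time with closed-arm entries as covariate; n=7.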

α1β3γ2 GABAA receptors = α1β3γ2 GABAA receptors (Rattus norvegicus, UniProt P18508+P62813); type: cell-based; settings: for in vitro efficacy: GABA EC3
male Wistar rats [8] = assay: Peripheral nerve injury model; type: in vivo
[9] = Quantification in rat plasma and brain tissue; type: in vivo, Wistar rats; settings: for brain estimated free concentration: total × free fraction

Chain of α1β3γ2 GABAA receptors (P62813 28-455): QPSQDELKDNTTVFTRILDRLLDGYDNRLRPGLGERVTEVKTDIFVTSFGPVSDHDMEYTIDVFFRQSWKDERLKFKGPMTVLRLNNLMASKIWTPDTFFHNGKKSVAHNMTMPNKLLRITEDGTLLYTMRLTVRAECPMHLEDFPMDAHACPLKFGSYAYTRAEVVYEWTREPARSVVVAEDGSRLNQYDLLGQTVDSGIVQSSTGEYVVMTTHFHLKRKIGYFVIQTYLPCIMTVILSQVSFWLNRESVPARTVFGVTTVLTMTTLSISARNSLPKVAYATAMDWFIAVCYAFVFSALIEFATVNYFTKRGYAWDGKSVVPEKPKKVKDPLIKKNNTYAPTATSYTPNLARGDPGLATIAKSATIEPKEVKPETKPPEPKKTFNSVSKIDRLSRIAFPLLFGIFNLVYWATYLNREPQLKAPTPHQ
Chain of α1β3γ2 GABAA receptors (P18508 39-466): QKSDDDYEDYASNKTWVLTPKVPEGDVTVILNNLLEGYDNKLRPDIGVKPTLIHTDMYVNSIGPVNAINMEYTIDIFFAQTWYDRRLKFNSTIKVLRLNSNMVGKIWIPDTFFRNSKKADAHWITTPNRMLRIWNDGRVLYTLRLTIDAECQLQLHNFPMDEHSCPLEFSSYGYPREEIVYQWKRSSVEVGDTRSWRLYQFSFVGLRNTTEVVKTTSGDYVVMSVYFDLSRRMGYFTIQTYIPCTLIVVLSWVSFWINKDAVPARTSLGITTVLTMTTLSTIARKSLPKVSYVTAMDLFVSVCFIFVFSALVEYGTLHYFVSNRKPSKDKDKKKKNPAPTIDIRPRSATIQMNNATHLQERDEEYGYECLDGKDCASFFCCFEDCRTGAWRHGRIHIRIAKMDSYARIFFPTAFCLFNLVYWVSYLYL
Chain of α1β3γ2 GABAA receptors (P63079 26-473 partner): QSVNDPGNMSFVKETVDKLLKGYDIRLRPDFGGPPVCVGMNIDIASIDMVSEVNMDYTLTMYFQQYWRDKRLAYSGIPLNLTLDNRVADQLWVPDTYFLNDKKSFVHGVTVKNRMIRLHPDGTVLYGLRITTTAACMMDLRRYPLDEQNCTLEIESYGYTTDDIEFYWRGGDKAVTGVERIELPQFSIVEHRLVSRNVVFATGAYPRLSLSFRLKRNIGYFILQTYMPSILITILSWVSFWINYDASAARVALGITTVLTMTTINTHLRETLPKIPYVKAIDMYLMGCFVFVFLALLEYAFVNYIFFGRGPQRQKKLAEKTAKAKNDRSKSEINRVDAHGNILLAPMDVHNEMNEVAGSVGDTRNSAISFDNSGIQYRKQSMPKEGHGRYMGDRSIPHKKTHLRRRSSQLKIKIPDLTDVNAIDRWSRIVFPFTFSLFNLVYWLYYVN

**Q.** For `CN1C(=O)CN=C(c2ccccc2)c2cc(Cl)ccc21` [diazepam, reference compound], which OF total distance (male Wistar rats [1]; 2 mg/kg i.p.) is on record?
**A.** Its OF total distance is 24.50 ± 5.34 m.

**Q.** What about the “OF % time in central zone” value (male Wistar rats [1]; 2 mg/kg i.p.) of the same compound?
**A.** Its value is 3.09 ± 1.15%.

**Q.** And the “effect on hind paw hypersensitivity” value ([2]; highest dose tested (10 mg/kg))?
**A.** Its value is “able to attenuate hind paw hypersensitivity”.

**Q.** And the “MWM latency Day 1” value (male Wistar rats [3]; 2 mg/kg i.p. daily)?
**A.** The value was 103.45 ± 10.64 s.

**Q.** What about the “MWM latency Day 2” value (male Wistar rats [3]; 2 mg/kg i.p. daily) of the same compound?
**A.** The value was 92.82 ± 6.40 s.

**Q.** What about the “MWM latency Day 3” value (male Wistar rats [3]; 2 mg/kg i.p. daily) of the same compound?
**A.** Its value is 77.83 ± 15.52 s.

**Q.** What about the “MWM latency Day 4” value (male Wistar rats [3]; 2 mg/kg i.p. daily) of the same compound?
**A.** Its value is 59.02 ± 9.78 s.

**Q.** And the “MWM latency Day 5” value (male Wistar rats [3]; 2 mg/kg i.p. daily)?
**A.** The value was 56.40 ± 10.20 s.

**Q.** And the SLA total distance (male Wistar rats [4]; 2 mg/kg i.p.)?
**A.** The SLA total distance was 7.17 ± 1.13 m.

**Q.** And the “RR time on rotarod” value (male Wistar rats [5]; 2 mg/kg i.p.)?
**A.** Its value is 41.70 ± 9.79 s.

**Q.** And the GS grip strength (male Wistar rats [6]; 2 mg/kg i.p.)?
**A.** The GS grip strength was 1722.50 ± 197.65 g/kg.

**Q.** What about the “EPM % time on open arms” value (male Wistar rats [7]; 2 mg/kg i.p.) of the same compound?
**A.** Its value is 76.67 ± 6.67 %.

**Q.** And the “EPM number of closed arm entries” value (male Wistar rats [7]; 2 mg/kg i.p.)?
**A.** The value was 4.09 ± 0.77.

**Q.** Which “effect of adding β-CCt on latency to fall from the revolving rod” value (male Wistar rats [5]; β-CCt 30 mg/kg added to 10 and 25 mg/kg SH-I-048A, 0.5, 1 and 1.5 h) does the source give for `CC(C)(C)OC(=O)c1cc2c(cn1)[nH]c1ccccc12` [β-CCt, t-butyl-β-carboline-3-carboxylate] here?
**A.** The value was “increased latency to fall”.

**Q.** With `C[C@@H]1N=C(c2ccccc2F)c2cc(Br)ccc2NC1=O` [SH-I-048A, (S)-7-bromo-5-(2-fluorophenyl)-3-methyl-1Hbenzo[e][1,4]diazepin-2(3H)-one] as the compound, how does the in vitro efficacy (α1β3γ2 GABAA receptors; concentration 1 nM) read?
**A.** The in vitro efficacy was 124%.

**Q.** What about the in vitro efficacy (α1β3γ2 GABAA receptors; concentration 10 nM) of the same compound?
**A.** The in vitro efficacy was 256%.

**Q.** And the “approximated potentiation at estimated in vivo free brain concentration” value (α1β3γ2 GABAA receptors; free concentration 3.26 nM (0.5 mg/kg i.p., 20 min), linear interpolation)?
**A.** The value was 157%.

**Q.** And the OF total distance (male Wistar rats [1]; 10 mg/kg i.p.)?
**A.** The OF total distance was 15.39 ± 5.35 m.

**Q.** What about the “OF % time in central zone” value (male Wistar rats [1]; 10 mg/kg i.p.) of the same compound?
**A.** Its value is 30.01 ± 15.49%.

**Q.** What about the “effect on total distance traveled in open field vs solvent” value (male Wistar rats [1]; 10 mg/kg only, Dunnett p<0.001) of the same compound?
**A.** The value was “significantly decreased”.

**Q.** What about the “effect on percent of time spent in the central zone” value (male Wistar rats [1]; 0.2, 0.5, 2 and 10 mg/kg, p=0.669) of the same compound?
**A.** The value was “not significantly affected”.

**Q.** And the “MWM latency Day 1” value (male Wistar rats [3]; 10 mg/kg i.p. daily)?
**A.** Its value is 102.11 ± 9.11 s.

**Q.** What about the “MWM latency Day 2” value (male Wistar rats [3]; 10 mg/kg i.p. daily) of the same compound?
**A.** Its value is 88.52 ± 9.40 s.

**Q.** And the “MWM latency Day 3” value (male Wistar rats [3]; 10 mg/kg i.p. daily)?
**A.** The value was 62.98 ± 14.13 s.

**Q.** And the “MWM latency Day 4” value (male Wistar rats [3]; 10 mg/kg i.p. daily)?
**A.** Its value is 53.39 ± 14.74 s.

**Q.** What about the “MWM latency Day 5” value (male Wistar rats [3]; 10 mg/kg i.p. daily) of the same compound?
**A.** The value was 42.65 ± 13.99 s.

**Q.** And the “effect of Treatment on paw withdrawal threshold 48 h after surgery” value (male Wistar rats [8]; 10 mg/kg, one to three doses, p=0.157)?
**A.** Its value is “no significant effect”.

**Q.** What about the “paw withdrawal threshold 24 h after injury vs solvent” value (male Wistar rats [8]; three doses of 10 mg/kg (0, 12, 23 h), p=0.015) of the same compound?
**A.** The value was “significantly higher paw withdrawal threshold; also recorded: reversed mechanical hyperalgesia”.

**Q.** What about the SLA total distance (male Wistar rats [4]; 10 mg/kg i.p.) of the same compound?
**A.** The SLA total distance was 6.42 ± 2.26 m.

**Q.** And the “influence on total distance traveled during 30 min” value (male Wistar rats [4]; 2, 5 and 10 mg/kg, one-way ANOVA p=0.061)?
**A.** Its value is “did not reach statistical significance”.

**Q.** And the “distance traveled in second 5-min bin (5–10 min) vs solvent” value (male Wistar rats [4]; 5 and 10 mg/kg, p=0.017 and p=0.008)?
**A.** The value was “traveled shorter distances than the solvent-treated animals”.

**Q.** What about the “RR time on rotarod” value (male Wistar rats [5]; 10 mg/kg i.p.) of the same compound?
**A.** The value was 0.25 ± 0.16 s.

**Q.** And the GS grip strength (male Wistar rats [6]; 10 mg/kg i.p.)?
**A.** Its GS grip strength is 2588.83 ± 169.52 g/kg.

**Q.** What about the “effect on grip strength vs solvent” value (male Wistar rats [6]; 2, 5 and 10 mg/kg, p=0.002, p<0.001, p=0.002) of the same compound?
**A.** The value was “significant muscle relaxation”.

**Q.** What about the “EPM % time on open arms” value (male Wistar rats [7]; 10 mg/kg i.p.) of the same compound?
**A.** Its value is 67.43 ± 12.34 %.

**Q.** What about the “EPM number of closed arm entries” value (male Wistar rats [7]; 10 mg/kg i.p.) of the same compound?
**A.** Its value is 4.00 ± 1.23.

**Q.** What about the “influence on EPM parameters, preliminary study” value (male Wistar rats [7]; 0.5 and 2 mg/kg, data not shown) of the same compound?
**A.** The value was “devoid of any influences”.

**Q.** And the “effect of treatment on number of closed arm entries” value (male Wistar rats [7]; 2, 5 and 10 mg/kg, one-way ANOVA p=0.072)?
**A.** Its value is “no significant effect”.

**Q.** And the “effect of treatment on percentage of time spent on open arms” value (male Wistar rats [7]; 2, 5 and 10 mg/kg, one-way ANOVA p=0.095)?
**A.** Its value is “not significant”.

**Q.** What about the brain total concentration ([9]; 0.5 mg/kg i.p., 20 min) of the same compound?
**A.** The brain total concentration was 231.12 ± 52.27 nmol/kg.

**Q.** What about the “brain estimated free concentration” value ([9]; 0.5 mg/kg i.p., 20 min) of the same compound?
**A.** The value was 3.26 nmol/kg.

**Q.** And the brain total concentration ([9]; 2 mg/kg i.p., 20 min)?
**A.** Its brain total concentration is 750.59 ± 307.14 nmol/kg.

**Q.** What about the “brain estimated free concentration” value ([9]; 2 mg/kg i.p., 20 min) of the same compound?
**A.** Its value is 10.60 nmol/kg.

**Q.** What about the brain total concentration ([9]; 2 mg/kg i.p., 60 min) of the same compound?
**A.** Its brain total concentration is 739.37 ± 182.94 nmol/kg.

**Q.** And the “brain estimated free concentration” value ([9]; 2 mg/kg i.p., 60 min)?
**A.** The value was 10.45 nmol/kg.

**Q.** And the brain total concentration ([9]; 10 mg/kg i.p., 20 min)?
**A.** Its brain total concentration is 2096.33 ± 858.32 nmol/kg.

**Q.** What about the “brain estimated free concentration” value ([9]; 10 mg/kg i.p., 20 min) of the same compound?
**A.** Its value is 29.62 nmol/kg.

**Q.** What about the brain total concentration ([9]; 10 mg/kg i.p., 60 min) of the same compound?
**A.** Its brain total concentration is 1035.23 ± 421.19 nmol/kg.

**Q.** What about the “brain estimated free concentration” value ([9]; 10 mg/kg i.p., 60 min) of the same compound?
**A.** Its value is 14.63 nmol/kg.

**Q.** Which “activity in chronic constriction injury model” value [2] does the source give for `Cc1ccc(-c2nc3ccc(C)cn3c2CC(=O)N(C)C)cc1` [zolpidem] here?
**A.** Its value is “completely inactive”.
